Screening data deposited in PubChem BioAssay by The Scripps Research Institute Molecular Screening Center.
This is a sample that favours compounds with a hit; in the whole collection about 1.8% have one here.
NPY2 pot ag = potentiates or activates human NPY-Y2 receptor; 0.45% of 220,000 active; activation, % at 3.6 µM; cells expressing NPY-Y2, potentiator/agonist read-out; P49146; in the data active = activation above about 27%;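 note: cells stimulated with NPY near EC25 plus isoproterenol at EC100; 0% = vehicle plus submaximal agonist and 100% = vehicle plus saturating agonist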
Target sequence (P49146 whole entry, looked up): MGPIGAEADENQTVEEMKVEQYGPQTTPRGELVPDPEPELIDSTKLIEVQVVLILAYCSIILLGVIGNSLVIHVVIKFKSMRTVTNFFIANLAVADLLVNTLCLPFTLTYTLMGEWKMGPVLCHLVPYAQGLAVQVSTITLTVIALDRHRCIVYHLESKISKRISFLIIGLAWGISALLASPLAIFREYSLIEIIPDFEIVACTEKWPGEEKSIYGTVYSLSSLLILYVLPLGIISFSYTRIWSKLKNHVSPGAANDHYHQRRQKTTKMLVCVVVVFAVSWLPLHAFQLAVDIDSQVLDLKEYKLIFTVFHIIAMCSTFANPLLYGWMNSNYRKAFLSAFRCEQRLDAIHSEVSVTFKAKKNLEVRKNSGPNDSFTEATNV
NPY-Y2 antag = blocks the human neuropeptide Y Y2 receptor. NPY-Y2 expressing cells, antagonist mode. P49146. inhibition, % at 2.7 µM. 0.99% of 140,000 active; in the data active = inhibition above about 17%;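 note: 0% = vehicle with agonist challenge and 100% = reference antagonist with challenge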
NPY-Y1 antag = blocks the human neuropeptide Y Y1 receptor | inhibition, % at 3.6 µM | 1% of 200,000 active | HEK293-CNG Y1 cells, membrane potential fluorescence; NPY at EC95, then isoproterenol | P25929;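 active = inhibition above the campaign mean inhibition of all tested compounds plus 3 SD, cut at about 20% in these data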;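 note: 0% = DMSO wells given NPY plus isoproterenol and 100% = isoproterenol alone without NPY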
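Test system – HEK293 Y1/CNG channel cell line · Also added – NPY agonist 25 nM, then isoproterenol 1 µM plus Ro 20-1724 25 µM · Compound dosing – one concentration, 3.6 µM, in 0.4% DMSO · Schedule – compound incubation 1 h at room temperature, readout 45 min post-stimulation · Technique – fluorescence, membrane potential probe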
NPY1 pot ag = potentiates or activates human NPY-Y1 receptor | P25929 | 0.37% of 220,000 active | NPY-Y1 expressing cells, potentiator/agonist activation | activation, % at 3.6 µM; in the data active = activation above about 33%, passing the limit was not always enough;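 note: cells stimulated with NPY at EC10 then isoproterenol at EC100; 0% = low agonist plus stimulus and 100% = saturating agonist plus stimulus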
NPY-Y1 antag ct = counter-screen for NPY-Y2 antagonists: human NPY-Y1 antagonism; cell-based NPY-Y1 antagonism counterscreen; inhibition, % at 3.6 µM; shares compounds with NPY-Y2 antag; AID 1256; 19% of 710 active; in the data active = inhibition above about 20%;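 note: cells challenged with NPY then isoproterenol with cAMP sensed through a CNG channel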
NPY-Y2 ant conf = human NPY-Y2 antagonism, confirmation; shares compounds with NPY-Y2 antag; HEK293 NPY-Y2 CNG channel, membrane potential fluorescence; inhibition, % at 2.8 µM; 32% of 710 active;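 active = mean inhibition of triplicate wells above the hit cutoff set in the primary screen, cut at about 17% in these data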;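 note: 0% = DMSO with NPY challenge and 100% = BIIE0246 high control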
Starred values were filed as active, the others as inactive; . = not tested or not shown.

SMILES	NPY2 pot ag	NPY-Y2 antag	NPY-Y1 antag	NPY1 pot ag	others
FC(F)(F)c1nc(-c2cccs2)ncc1-c1nnnn1-c1ccc(Cl)cc1	6	25*	14	-32	NPY-Y1 antag ct=26*;NPY-Y2 ant conf=17
CC(Sc1nc2ccccc2o1)C(=O)O (centres undefined)	-8	6	11	-11
CCNC(=O)N1c2ccc(OCC)cc2C(C)=CC1(C)C	5	1	-4	-5
COC(=O)C(CC(C)C)NC(=O)C(Cc1ccccc1)NC(=O)C1CCCN1C(=O)OC(C)(C)C (centres undefined)	16	.	2	18
Cc1nc2ccccn2c(=O)c1CCN1CCC(C(=O)c2ccc(F)cc2)CC1	-3	2	4	-35
CCCCn1c2c(c(=N)c3c1CCC3)CCC2	15	4	4	10
CC(C)(O)C#Cc1ccc(CN2CCN(CCc3ccccc3)C(CCO)C2)s1 (centres undefined)	-7	.	-3	-1
Cc1ccc(C(C(=O)NC2CCCC2)N(C(=O)Cc2cccs2)c2ccc(C)c(C)c2)o1 (centres undefined)	-7	24*	18	-26	NPY-Y1 antag ct=14;NPY-Y2 ant conf=9
Cc1cc(NS(=O)(=O)c2ccc(NC(=O)c3cc4cc(Br)ccc4oc3=O)cc2)no1	2	.	6	10
O=C(CSc1nc(C2CC2)nc2sc3c(c12)CCCC3)NCc1ccco1	5	11	2	-6
Cc1cc(Cl)c(OCCCNCc2ccccc2)c(Br)c1	-14	18*	14	-50	NPY-Y1 antag ct=17;NPY-Y2 ant conf=23*
Cc1ccc(N=C(NOCc2ccc(Cl)cc2Cl)c2nonc2N)c(C)c1	-22	21*	32*	-23
CN(C)S(=O)(=O)c1ccc(N2CCCC2)c(C(=O)NC(c2ccccc2)c2ccccc2)c1	-15	23*	13	8	NPY-Y1 antag ct=16;NPY-Y2 ant conf=9
O=C1CCCC2=C1C(c1ccncc1)c1c(nc(SCc3ccccc3Cl)[nH]c1=O)N2 (centres undefined)	-6	2	-1	-5
O=C(c1ccccc1)N(Cc1cccnc1)C1(C(=O)Nc2ccccc2)CCCCC1	-2	19*	2	7	NPY-Y1 antag ct=4;NPY-Y2 ant conf=5
C=CCn1c(SCc2nc3ccccc3nc2C)nnc1-c1ccoc1C	5	3	8	-24
CC1=C/C(=N\OS(=O)(=O)c2ccccc2)C(C)=CC1=O	57*	2	-8	54*
COc1ccc(N(CCC#N)S(=O)(=O)c2cccc3nsnc23)cc1	-9	2	2	5
O=C(C(Sc1ccccc1)c1ccccc1)N1CCN(c2ccccc2)CC1 (centres undefined)	0	19*	12	-3	NPY-Y1 antag ct=16;NPY-Y2 ant conf=9
COC(=O)c1c(-c2ccc(F)cc2)csc1NC(=O)c1ccco1	-10	25*	11	-6	NPY-Y1 antag ct=11;NPY-Y2 ant conf=12
CC(Sc1nnc(-c2ccc(Cl)cc2Cl)n1Cc1ccccc1)C(=O)Nc1nccs1 (centres undefined)	-1	29*	26*	10
COc1ccc([N+](=O)[O-])cc1NC(=O)COC(=O)c1ccccn1	2	.	-1	-6
CC(=O)c1cc(CC=C(C)C)c(O)c(CC=C(C)C)c1O	-6	25*	9	-13	NPY-Y1 antag ct=9;NPY-Y2 ant conf=15
Cc1cc(Cl)ccc1OCCCC(=O)N1CCCc2ccccc21	-23	27*	19	-16	NPY-Y1 antag ct=23*;NPY-Y2 ant conf=40*
O=C(Nc1ccccc1)c1cc2ccc3ccccc3c2s1	-8	.	.	2
SMILES	NPY2 pot ag	NPY-Y2 antag	NPY-Y1 antag	NPY1 pot ag	others
COc1cc2c(cc1OC)CN(c1nc(CN3CCCCC3)nc3sc4c(c13)CCCC4)CC2	-15	20*	23*	-69
NNC(=O)c1ccc(CN2CCCCC2)o1	1	.	4	9
C[C@@H]1CC[C@H]2C(=O)N3[C@@H](CC[C@@H](C)[C@@H]3c3ccc(Br)cc3)C(=O)N2[C@H]1c1ccc(Br)cc1	24	-2	-8	25
Clc1ccc(CSc2nnc(-c3ccc4c(c3)OCO4)o2)cc1	3	22*	9	-21	NPY-Y1 antag ct=27*;NPY-Y2 ant conf=30*
Cc1cccc(-c2noc(CN(C(=O)C(c3ccccc3)c3ccccc3)C(C)C)n2)c1	-14	17*	18	1	NPY-Y1 antag ct=8;NPY-Y2 ant conf=4
O=C(Nc1ccccc1)c1ccccc1NS(=O)(=O)c1ccc(Cl)s1	14	7	2	47
CCOc1ccccc1NC(=O)Nc1ccc(CC#N)cc1	-8	.	.	7
Nc1nc2sc3c(c2c(=O)s1)CCCC3	17	1	5	6
Cn1cc(C(=O)N/N=C/C2=C(N3CCOCC3)C(=C\c3ccccc3)/CC2)ccc1=O	-5	0	-2	6
Cc1ccc(-n2nc(C)c3cc(C(=O)O)sc32)cc1	2	5	8	-3
Cc1cccc(CSC2=NCCN2C(=O)c2ccc(Br)o2)c1	-17	20*	13	-18	NPY-Y1 antag ct=17;NPY-Y2 ant conf=31*
CCCn1c(SCc2nc(-c3cccs3)no2)nnc1-c1ccncc1	-3	4	-3	-14
O=C(CC12CC3CC(CC(C3)C1)C2)N1CCN(S(=O)(=O)c2cccs2)CC1	-10	4	1	-43
Cc1ccccc1C(=O)c1cccn1CC(=O)NCCN1CCN(c2cccc(C)c2C)CC1	-21	21*	20	-61	NPY-Y1 antag ct=19;NPY-Y2 ant conf=25*
CCN(CC)C(C(=O)Nc1ccc(C(C)C)cc1)c1ccc2c(c1)OCO2 (centres undefined)	-14	18*	16	-6	NPY-Y1 antag ct=7;NPY-Y2 ant conf=14
CCOC(=O)Cc1csc(SCC(=O)Nc2cc(Cl)ccc2Oc2ccccc2)n1	-23	19*	6	9	NPY-Y1 antag ct=7;NPY-Y2 ant conf=5
O=C(Nc1ccc(CN2CCCCC2)cc1)c1cc(Br)ccc1Cl	-9	.	8	-14
Clc1ccccc1CSc1nnc(/C=C/c2ccccc2)o1	-10	20*	11	-19	NPY-Y1 antag ct=20;NPY-Y2 ant conf=21*
CCCCC[C@H](O)/C=C/[C@@H]1[C@@H](C/C=C\CCCC(=O)O)[C@@H](O)C[C@H]1O	-23	2	11	-73
O=C(Oc1ccc(Br)cc1C(=S)N1CCCC1)c1ccccc1Cl	-7	10	5	-25
COc1ccc(C(=O)N/C(=C/c2cccs2)C(=O)NCCCn2ccnc2)cc1OC	-1	22*	-2	-3	NPY-Y1 antag ct=-2;NPY-Y2 ant conf=4
COCCN(C(=O)Cn1nnc2ccccc21)C(C(=O)NC1CCCCC1)c1ccc(OC)cc1OC (centres undefined)	-53	19*	20	-95	NPY-Y1 antag ct=18;NPY-Y2 ant conf=17
COCCn1c(-c2ccc(Cl)cc2)cnc1SCC(=O)NCc1cccs1	-18	18*	5	-6	NPY-Y1 antag ct=14;NPY-Y2 ant conf=10
CC1(C)CC(=O)C=C(NCc2ccc(Cl)c(Cl)c2)C1	-4	18*	13	-15	NPY-Y1 antag ct=9;NPY-Y2 ant conf=7
Clc1cccc(CSc2nnc(-c3ccccn3)n2Cc2ccco2)c1	-13	20*	-1	22	NPY-Y1 antag ct=12;NPY-Y2 ant conf=8
Clc1ccc(CSc2nnc(/C=C/c3ccccc3)o2)cc1	-9	18*	1	-19	NPY-Y1 antag ct=24*;NPY-Y2 ant conf=21*
Brc1cccc(CNc2nc3ccccc3n2CCN2CCCCC2)c1	-11	.	.	0
O=C(c1cc2sccc2n1Cc1ccccc1)N1CCc2ccccc21	-25	20*	17	0	NPY-Y1 antag ct=10;NPY-Y2 ant conf=12
CCN1CCN(C(=O)Nc2cccc(C(F)(F)F)c2)CC1	3	-1	2	-16
